Three compounds from ChEMBL document CHEMBL5653631, “A Potent and Selective ULK1 Inhibitor Suppresses Autophagy and Sensitizes Cancer Cells to Nutrient Stress” (iScience, 2018) can be followed below.

In assay [1] the target is T1, NUAK family SNF1-like kinase 2 (Homo sapiens) (UniProt Q9H093).
T1 sequence (whole entry): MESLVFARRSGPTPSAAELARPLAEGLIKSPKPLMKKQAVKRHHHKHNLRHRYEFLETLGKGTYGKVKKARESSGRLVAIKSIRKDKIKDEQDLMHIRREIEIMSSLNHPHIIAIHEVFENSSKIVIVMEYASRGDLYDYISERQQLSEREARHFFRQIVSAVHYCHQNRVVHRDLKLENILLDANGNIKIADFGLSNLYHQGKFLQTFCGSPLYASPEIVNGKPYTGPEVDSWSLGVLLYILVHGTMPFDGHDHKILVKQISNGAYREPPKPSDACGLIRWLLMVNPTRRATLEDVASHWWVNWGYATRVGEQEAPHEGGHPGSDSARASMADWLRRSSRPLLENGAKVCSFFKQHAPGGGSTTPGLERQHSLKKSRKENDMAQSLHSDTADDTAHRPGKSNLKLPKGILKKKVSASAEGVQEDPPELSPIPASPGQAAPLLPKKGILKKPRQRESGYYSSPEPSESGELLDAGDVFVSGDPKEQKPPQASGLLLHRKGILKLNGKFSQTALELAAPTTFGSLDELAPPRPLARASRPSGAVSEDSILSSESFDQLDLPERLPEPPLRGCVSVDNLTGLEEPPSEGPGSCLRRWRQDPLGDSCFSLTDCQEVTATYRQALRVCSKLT
Description: Inhibition of human recombinant NuaK2 at 40 nM related to control ULK1.

In assay [2] the target is Ribosomal protein S6 kinase alpha-2 (Homo sapiens) (UniProt Q15349). Description: Inhibition of human recombinant RSK3 at 40 nM in presence of ATP by radiometric assay relative to control.
Chain of Ribosomal protein S6 kinase alpha-2 (Homo sapiens) (Q15349 whole entry): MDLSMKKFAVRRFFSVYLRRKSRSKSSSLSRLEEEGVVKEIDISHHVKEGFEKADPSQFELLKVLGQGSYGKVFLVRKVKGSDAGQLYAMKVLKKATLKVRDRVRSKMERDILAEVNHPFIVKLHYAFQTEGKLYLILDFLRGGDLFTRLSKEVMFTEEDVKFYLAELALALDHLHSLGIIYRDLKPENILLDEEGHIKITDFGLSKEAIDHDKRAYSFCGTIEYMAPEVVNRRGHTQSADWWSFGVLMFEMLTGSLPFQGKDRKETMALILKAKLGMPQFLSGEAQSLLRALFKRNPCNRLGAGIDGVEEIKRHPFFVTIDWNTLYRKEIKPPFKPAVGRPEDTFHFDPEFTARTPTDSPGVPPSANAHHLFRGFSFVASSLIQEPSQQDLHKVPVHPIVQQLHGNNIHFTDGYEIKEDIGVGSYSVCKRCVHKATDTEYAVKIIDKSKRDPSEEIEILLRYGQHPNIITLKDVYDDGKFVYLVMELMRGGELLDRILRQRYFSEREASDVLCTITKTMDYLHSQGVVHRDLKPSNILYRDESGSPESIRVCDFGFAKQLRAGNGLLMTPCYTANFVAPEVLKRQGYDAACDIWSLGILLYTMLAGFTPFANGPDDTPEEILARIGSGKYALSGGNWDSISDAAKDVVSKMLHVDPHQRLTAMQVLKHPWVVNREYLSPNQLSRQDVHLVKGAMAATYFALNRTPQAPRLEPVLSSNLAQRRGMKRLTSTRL
In assay [3] the target is Calcium/calmodulin-dependent protein kinase type II subunit delta (Homo sapiens) (UniProt Q13557). Description: Inhibition of human recombinant CaMK2d at 40 nM related to control ULK1.
The target in assay [4] is Wee1-like protein kinase 2 (Homo sapiens) (UniProt P0C1S8). Kind of assay: Inhibition of human recombinant Wee1B at 40 nM in presence of ATP by radiometric assay relative to control.
Chain of Wee1-like protein kinase 2 (Homo sapiens) (P0C1S8 whole entry, looked up): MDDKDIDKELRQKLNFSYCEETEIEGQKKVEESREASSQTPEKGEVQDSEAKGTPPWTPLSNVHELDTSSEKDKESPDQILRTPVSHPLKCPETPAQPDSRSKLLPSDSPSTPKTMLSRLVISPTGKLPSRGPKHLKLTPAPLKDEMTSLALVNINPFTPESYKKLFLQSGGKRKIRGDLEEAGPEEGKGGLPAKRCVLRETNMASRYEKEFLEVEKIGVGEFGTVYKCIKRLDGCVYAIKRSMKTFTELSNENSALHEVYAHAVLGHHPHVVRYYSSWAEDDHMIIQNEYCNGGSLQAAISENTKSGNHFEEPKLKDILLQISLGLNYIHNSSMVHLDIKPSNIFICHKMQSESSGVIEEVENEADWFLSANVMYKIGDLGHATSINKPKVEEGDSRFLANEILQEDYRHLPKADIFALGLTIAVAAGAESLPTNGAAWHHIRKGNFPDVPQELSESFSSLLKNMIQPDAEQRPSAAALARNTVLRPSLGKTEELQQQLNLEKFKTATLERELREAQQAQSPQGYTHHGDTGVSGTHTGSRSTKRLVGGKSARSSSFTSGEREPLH
The target in assay [5] is T2, Mitogen-activated protein kinase 12 (Homo sapiens) (UniProt P53778).
T2 sequence (whole entry): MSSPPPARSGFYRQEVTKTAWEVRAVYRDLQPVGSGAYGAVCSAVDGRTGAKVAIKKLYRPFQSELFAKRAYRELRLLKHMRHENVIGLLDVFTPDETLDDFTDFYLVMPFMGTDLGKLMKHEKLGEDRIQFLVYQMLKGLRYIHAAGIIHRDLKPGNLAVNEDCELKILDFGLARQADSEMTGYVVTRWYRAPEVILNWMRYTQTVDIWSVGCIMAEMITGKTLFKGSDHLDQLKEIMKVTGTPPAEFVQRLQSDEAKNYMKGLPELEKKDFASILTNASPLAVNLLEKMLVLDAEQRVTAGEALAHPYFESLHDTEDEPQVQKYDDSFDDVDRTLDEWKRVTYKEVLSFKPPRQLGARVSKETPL
Kind of assay: Inhibition of human recombinant p38gamma at 500 nM in presence of ATP by radiometric assay relative to control.

The target of assay [6] is Aurora kinase B (Homo sapiens) (UniProt Q96GD4). Description: Inhibition of human recombinant AurB at 500 nM related to control ULK1.
Chain of Aurora kinase B (Homo sapiens) (Q96GD4 whole entry): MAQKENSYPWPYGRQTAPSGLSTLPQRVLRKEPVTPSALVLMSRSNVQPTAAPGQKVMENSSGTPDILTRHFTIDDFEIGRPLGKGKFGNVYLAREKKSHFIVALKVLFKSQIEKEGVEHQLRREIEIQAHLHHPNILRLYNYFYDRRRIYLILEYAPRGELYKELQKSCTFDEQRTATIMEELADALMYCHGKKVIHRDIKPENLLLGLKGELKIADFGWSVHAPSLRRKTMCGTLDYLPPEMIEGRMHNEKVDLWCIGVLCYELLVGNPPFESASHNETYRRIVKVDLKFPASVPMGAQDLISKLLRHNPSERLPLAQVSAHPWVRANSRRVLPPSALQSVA
Assay [7] has as its target 5'-AMP-activated protein kinase catalytic subunit alpha-1 (Homo sapiens) (UniProt Q13131). Description: Inhibition of human recombinant AMPKa1 at 500 nM in presence of ATP by radiometric assay relative to control. In short, it runs like this: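 Panel of 327 recombinant human kinases, each assayed in vitro by radiometric activity assay in duplicate at a single inhibitor concentration per compound, chosen with reference to its ULK1 inhibition. Activity remaining was expressed as percent of vehicle control, and percent inhibition was calculated as 100 minus percent activity remaining.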

Assay [8] concerns the target Ribosomal protein S6 kinase alpha-2 (Homo sapiens) (UniProt Q15349). Kind of assay: Inhibition of human recombinant RSK3 at 500 nM in presence of ATP by radiometric assay relative to control.
Assay [9] concerns the target Tyrosine-protein kinase Lyn (Homo sapiens) (UniProt P07948). Kind of assay: Inhibition of human recombinant LYN at 15 nM in presence of ATP by radiometric assay relative to control.
The target of assay [10] is Cyclin-dependent kinase 13 (Homo sapiens) (UniProt Q14004). Kind of assay: Inhibition of human recombinant CHED at 15 nM in presence of ATP by radiometric assay relative to control.
Chain of Cyclin-dependent kinase 13 (Homo sapiens) (Q14004 whole entry, looked up): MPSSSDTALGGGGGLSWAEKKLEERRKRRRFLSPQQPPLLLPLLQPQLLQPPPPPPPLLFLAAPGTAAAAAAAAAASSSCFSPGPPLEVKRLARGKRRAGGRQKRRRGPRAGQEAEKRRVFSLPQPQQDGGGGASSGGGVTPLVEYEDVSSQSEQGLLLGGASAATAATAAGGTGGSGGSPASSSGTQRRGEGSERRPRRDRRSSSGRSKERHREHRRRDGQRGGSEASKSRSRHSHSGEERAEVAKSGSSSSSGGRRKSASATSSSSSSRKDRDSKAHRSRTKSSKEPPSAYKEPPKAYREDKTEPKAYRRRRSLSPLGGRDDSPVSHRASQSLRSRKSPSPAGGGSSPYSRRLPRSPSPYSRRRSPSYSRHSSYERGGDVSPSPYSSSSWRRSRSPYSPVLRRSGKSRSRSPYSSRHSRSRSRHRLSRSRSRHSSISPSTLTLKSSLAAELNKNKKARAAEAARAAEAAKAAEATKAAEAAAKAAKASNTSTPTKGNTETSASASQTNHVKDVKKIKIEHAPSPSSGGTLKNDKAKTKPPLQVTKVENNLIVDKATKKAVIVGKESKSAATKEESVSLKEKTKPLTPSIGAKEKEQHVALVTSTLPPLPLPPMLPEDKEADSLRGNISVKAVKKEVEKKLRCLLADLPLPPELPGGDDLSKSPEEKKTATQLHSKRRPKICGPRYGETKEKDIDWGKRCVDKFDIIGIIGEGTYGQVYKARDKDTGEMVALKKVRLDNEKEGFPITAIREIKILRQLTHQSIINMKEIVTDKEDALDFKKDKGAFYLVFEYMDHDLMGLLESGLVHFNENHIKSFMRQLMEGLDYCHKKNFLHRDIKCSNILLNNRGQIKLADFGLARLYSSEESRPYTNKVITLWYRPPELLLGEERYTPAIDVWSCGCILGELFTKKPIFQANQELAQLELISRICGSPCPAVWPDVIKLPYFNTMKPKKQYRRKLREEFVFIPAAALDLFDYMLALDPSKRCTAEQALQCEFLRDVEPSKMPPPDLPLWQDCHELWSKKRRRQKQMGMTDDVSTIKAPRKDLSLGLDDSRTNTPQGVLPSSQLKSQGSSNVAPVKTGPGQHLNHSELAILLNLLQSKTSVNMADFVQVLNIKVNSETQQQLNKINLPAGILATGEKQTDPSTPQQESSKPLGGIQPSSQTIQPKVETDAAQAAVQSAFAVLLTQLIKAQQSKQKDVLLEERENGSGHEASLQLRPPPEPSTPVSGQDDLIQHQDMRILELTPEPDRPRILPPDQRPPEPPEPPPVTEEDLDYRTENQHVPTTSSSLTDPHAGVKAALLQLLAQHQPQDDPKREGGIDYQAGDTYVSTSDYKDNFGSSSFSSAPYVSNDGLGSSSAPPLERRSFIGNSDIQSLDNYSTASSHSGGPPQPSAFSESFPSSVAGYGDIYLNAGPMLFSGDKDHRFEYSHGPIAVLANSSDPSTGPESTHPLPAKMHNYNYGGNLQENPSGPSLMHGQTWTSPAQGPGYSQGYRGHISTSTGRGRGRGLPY
In assay [11] the target is Cyclin-dependent kinase-like 1 (Homo sapiens) (UniProt Q00532). Kind of assay: Inhibition of human recombinant CDKL1 at 15 nM in presence of ATP by radiometric assay relative to control.
Assay [12] deals with Ribosomal protein S6 kinase alpha-3 (Homo sapiens) (UniProt P51812). Kind of assay: Inhibition of human recombinant RSK2 at 15 nM in presence of ATP by radiometric assay relative to control.
Assay [13] deals with Ephrin type-A receptor 4 (Homo sapiens) (UniProt P54764). Kind of assay: Inhibition of human recombinant EphA4 at 15 nM related to control ULK1.
Assay [14] addresses Protein kinase C delta type (Homo sapiens) (UniProt Q05655). Kind of assay: Inhibition of human recombinant PKCd at 15 nM related to control ULK1.
Assay [15] deals with Tyrosine-protein kinase Fgr (Homo sapiens) (UniProt P09769). Description: Inhibition of human recombinant FGR at 15 nM related to control ULK1.
Chain of Tyrosine-protein kinase Fgr (Homo sapiens) (P09769 2-529 limits assumed): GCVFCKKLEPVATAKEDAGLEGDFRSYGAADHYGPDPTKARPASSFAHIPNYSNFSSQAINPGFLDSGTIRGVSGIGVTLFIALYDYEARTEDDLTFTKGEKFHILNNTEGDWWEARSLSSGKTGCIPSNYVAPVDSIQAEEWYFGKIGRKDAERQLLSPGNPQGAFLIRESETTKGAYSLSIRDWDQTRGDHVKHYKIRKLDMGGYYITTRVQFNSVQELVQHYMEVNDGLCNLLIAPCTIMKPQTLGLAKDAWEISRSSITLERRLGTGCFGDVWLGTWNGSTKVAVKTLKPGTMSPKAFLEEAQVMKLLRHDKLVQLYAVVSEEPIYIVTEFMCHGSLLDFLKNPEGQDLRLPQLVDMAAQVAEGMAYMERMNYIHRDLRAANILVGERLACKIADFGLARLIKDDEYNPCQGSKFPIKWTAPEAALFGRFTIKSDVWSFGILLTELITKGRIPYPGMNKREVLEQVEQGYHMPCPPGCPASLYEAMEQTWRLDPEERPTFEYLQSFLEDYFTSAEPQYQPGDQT
Assay [16] deals with SRSF protein kinase 3 (Homo sapiens) (UniProt Q9UPE1). Description: Inhibition of human recombinant MSSK1 at 15 nM related to control ULK1.
Assay [17] concerns the target Receptor-interacting serine/threonine-protein kinase 2 (Homo sapiens) (UniProt O43353). Kind of assay: Inhibition of human recombinant RIPK2 at 15 nM in presence of ATP by radiometric assay relative to control.

SMILES strings stand for the structures.

Chain of Receptor-interacting serine/threonine-protein kinase 2 (Homo sapiens) (O43353 whole entry): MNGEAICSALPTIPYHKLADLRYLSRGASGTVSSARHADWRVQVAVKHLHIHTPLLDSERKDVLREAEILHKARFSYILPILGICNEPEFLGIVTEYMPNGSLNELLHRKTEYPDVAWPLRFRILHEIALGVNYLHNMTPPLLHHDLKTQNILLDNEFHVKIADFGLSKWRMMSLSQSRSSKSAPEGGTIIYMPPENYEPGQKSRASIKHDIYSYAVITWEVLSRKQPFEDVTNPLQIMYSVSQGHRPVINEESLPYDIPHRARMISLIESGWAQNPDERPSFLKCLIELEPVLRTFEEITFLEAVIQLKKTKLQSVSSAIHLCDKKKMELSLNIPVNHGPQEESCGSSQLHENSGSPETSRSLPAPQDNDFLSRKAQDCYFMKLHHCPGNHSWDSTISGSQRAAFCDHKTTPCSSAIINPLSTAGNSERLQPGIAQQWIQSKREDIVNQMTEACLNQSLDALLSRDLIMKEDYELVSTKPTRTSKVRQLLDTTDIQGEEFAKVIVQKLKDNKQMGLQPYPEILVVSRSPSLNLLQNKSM
Chain of Protein kinase C delta type (Homo sapiens) (Q05655 whole entry, looked up): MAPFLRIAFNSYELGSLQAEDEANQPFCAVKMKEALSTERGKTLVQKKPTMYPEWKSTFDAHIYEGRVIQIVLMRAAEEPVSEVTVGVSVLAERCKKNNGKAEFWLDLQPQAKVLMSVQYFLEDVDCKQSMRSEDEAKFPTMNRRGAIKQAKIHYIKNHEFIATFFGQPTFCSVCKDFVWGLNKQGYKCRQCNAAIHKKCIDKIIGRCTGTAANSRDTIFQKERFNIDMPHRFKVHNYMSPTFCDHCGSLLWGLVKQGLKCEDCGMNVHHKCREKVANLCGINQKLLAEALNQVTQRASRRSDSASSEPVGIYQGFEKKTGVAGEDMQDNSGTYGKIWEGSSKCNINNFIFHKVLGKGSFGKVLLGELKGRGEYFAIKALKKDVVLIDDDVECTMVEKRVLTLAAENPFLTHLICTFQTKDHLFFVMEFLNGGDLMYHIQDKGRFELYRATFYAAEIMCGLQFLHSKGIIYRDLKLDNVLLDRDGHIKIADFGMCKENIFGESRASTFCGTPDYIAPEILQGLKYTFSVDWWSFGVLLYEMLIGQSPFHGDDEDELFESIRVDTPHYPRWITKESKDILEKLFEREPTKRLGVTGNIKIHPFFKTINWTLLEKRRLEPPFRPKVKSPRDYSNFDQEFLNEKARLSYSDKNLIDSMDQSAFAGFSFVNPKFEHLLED

Consider `O=C(N[C@@H](C1CC1)C(F)(F)F)c1cc(-c2cnn3cc(-c4ccc(F)cc4)cnc23)cs1`, for which the fold change (FC) in assay [1] amounted to 0.04; in [3], 0.01. The inhibition in assay [2] and in assay [4] was 0% in each case.
In the case of `CNC(=O)c1ccccc1Oc1nc(Nc2cc(OC)c(OC)c(OC)c2)ncc1Br`, the inhibition was determined as 0% in [5], 51% in assay [7] and 49% in assay [8]. Moreover, the fold change (FC) in assay [6] turned out to be 1.24.
Consider `CC(C)[C@H](NC(=O)c1cc(-c2cnn3cc(-c4ccc(OCCN5CCCCC5)cc4)cnc23)cs1)C(F)(F)F`, for which the inhibition in [9] is 19%; in assay [10], 0%; in assay [11], 24%; in assay [12], 0%; in [17], 10%. Moreover, the fold change (FC) in [13] was 0; in [14], 0; in assay [15], 0.49; in assay [16] it was 0.

Usually inhibition stands for the drop in the measured response relative to a control, in per cent.
